pKd: −log10 of the molar value. In brackets after ≈: the same amount, converted by molar mass. Activity calls are given as the source filed them. The rule behind the calls is not given here.
Assays:
[1] = Selectivity ratio of Kd for Mycobacterium tuberculosis MbtA to Kd for Acinetobacter baumanni BasE
[2] = test system: Acinetobacter baumannii; assay: Antibacterial activity against Acinetobacter baumannii ATCC 19606 using iron-replete M9 minimal media after 15 hrs by broth microdilution assay; format: functional, organism-based; conditions: ATCC 19606 = CIP 70.34 = JCM 6841
Procedure, shortened: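 ATCC 19606 grown overnight at 30 °C on LB agar, washed twice in dipyridyl-containing M9/casamino acids medium, then diluted to A600 0.0003 in M9 minimal medium with 0.2% casamino acids plus 200 μM FeCl3. Inhibitors from DMSO at 100 μM final, in triplicate. Controls were tetracycline (100 ng/mL) and 1% DMSO. Incubated at 30 °C, A600 measured at 15 h.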

[3] = test system: Acinetobacter baumannii; assay: Antibacterial activity against Acinetobacter baumannii ATCC 19606 using iron-deficient M9 minimal media after 15 hrs by broth microdilution assay; format: functional, organism-based; conditions: ATCC 19606 = CIP 70.34 = JCM 6841
Procedure, shortened: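 ATCC 19606 grown overnight at 30 °C on LB agar, washed twice and resuspended in M9 minimal medium with 0.2% casamino acids and 200 μM dipyridyl. Inoculated at A600 0.0003 in this medium plus 1 μM FeCl3. Inhibitors from DMSO at 100 μM final, in triplicate. Tetracycline (100 ng/mL) and 1% DMSO as controls. Incubated at 30 °C; A600 read at 15 h.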

[4] = Displacement of Fl-Sal-AMS from Mycobacterium tuberculosis MbtA expressed in Escherichia coli after 30 mins by fluorescence polarization assay
[5] = Displacement of Fl-Sal-AMS from Acinetobacter baumanni BasE expressed in Escherichia coli after 30 mins by fluorescence polarization assay; set-up: species or system Acinetobacter baumannii; conditions: read-out: Kd
[6] = test system: Mycobacterium tuberculosis; assay: Bacteriostatic activity against Mycobacterium tuberculosis H37Rv using iron-replete GAST media after 10 to 14 days by broth microdilution assay; format: functional
Procedure, shortened: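 Broth microdilution in GAST supplemented with 200 μM FeCl₃, in quadruplicate, with compounds from DMSO stocks and DMSO-matched controls. Isoniazid served as positive control. Inoculum 10⁴–10⁵ cells/assay, 100 μL/well, 37 °C. OD₆₂₀ was read at 10–14 days, when untreated controls reached 0.2–0.3.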

[7] = test system: Mycobacterium tuberculosis; assay: Bacteriostatic activity against Mycobacterium tuberculosis H37Rv using iron-deficient GAST media after 10 to 14 days by broth microdilution assay; format: functional
Procedure, shortened: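 Broth microdilution in iron-deficient GAST, in quadruplicate, with compounds from DMSO stocks and DMSO-matched control wells. Isoniazid served as positive control. Initial density 10⁴–10⁵ cells/assay, 100 μL/well, 37 °C. Growth was read as OD at 620 nm at 10–14 days, when untreated controls reached OD₆₂₀ 0.2–0.3.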

| Compound | Selectivity ratio [1] | Activity [2] | Activity [3] | pKd [4] | pKd [5] | MIC99 [6] | MIC99 [7] |
| --- | --- | --- | --- | --- | --- | --- | --- |
| O=C(O)c1cc(-c2ccc(OCc3ccccc3)cc2)nc2c1cnn2Cc1ccncc1 | 1000 | inactive | inactive | 5.27 | 8.67 |  |  |
| O=C(O)c1cc(-c2ccc(Cl)s2)nc2c1cnn2Cc1ccncc1 |  | inactive | inactive |  |  | 50 µM (≈ 18.5 µg/mL) | 50 µM (≈ 18.5 µg/mL) |
| O=C(O)c1cc(-c2ccccc2)nc2c1cnn2Cc1ccncc1 |  | inactive | inactive |  |  | > 125 µM | > 125 µM |
| O=C(O)c1cc(-c2ccc(Oc3ccccc3)cc2)nc2c1cnn2Cc1ccncc1 |  | inactive | inactive |  |  | 25 µM (≈ 10.6 µg/mL) | 25 µM (≈ 10.6 µg/mL) |
| CCOC(=O)c1cc(-c2ccc(Cl)s2)nc2c1cnn2Cc1ccncc1 |  |  |  |  |  | 25 µM (≈ 9.97 µg/mL) | 25 µM (≈ 9.97 µg/mL) |
| O=C(c1ccccc1)c1ccc(-c2cc(C(=O)O)c3cnn(Cc4ccncc4)c3n2)cc1 |  | inactive | inactive |  |  | > 125 µM | > 125 µM |
| CCOC(=O)c1cc(-c2ccc(Oc3ccccc3)cc2)nc2c1cnn2Cc1ccncc1 |  |  |  |  |  | 100 µM (≈ 45 µg/mL) | 50 µM (≈ 22.5 µg/mL) |
| CCOC(=O)c1cc(-c2ccccc2)nc2c1cnn2Cc1ccncc1 |  | inactive | inactive | < 4.00 | 5.67 | 125 µM (≈ 44.8 µg/mL) | > 125 µM |
| CCOC(=O)c1cc(-c2ccc(C(=O)c3ccccc3)cc2)nc2c1cnn2Cc1ccncc1 |  |  |  |  |  | > 125 µM | > 125 µM |
| NC(=O)c1ccc(-c2cc(C(=O)O)c3cnn(Cc4ccncc4)c3n2)cc1 |  | inactive | inactive | 6.00 | 6.54 |  |  |

Source: ChEMBL document CHEMBL2321876
